Assay results: ChEMBL document CHEMBL1137372, “Structural investigation of the 7-chloro-3-hydroxy-1H-quinazoline-2,4-dione scaffold to obtain AMPA and kainate receptor selective antagonists. Synthesis, pharmacological, and molecular modeling studies” (J Med Chem, 2006)

How the values were obtained:
[1] = molecular target: Glutamate receptor ionotropic, AMPA (Rattus norvegicus) (UniProt P19491+P19492+P19493+P19490); assay: Displacement of [3H]AMPA from AMPA receptor in rat cortical synaptic membrane at 100 uM; type: cell membranes
[2] = molecular target: Glutamate NMDA receptor (Rattus norvegicus) (UniProt P35439+Q00959+Q00960+Q00961+Q62645+Q8VHN2+Q9R1M7); assay: Displacement of [3H]glycine from Gly/NMDA receptor in rat cortical synaptic membrane at 100 uM; type: cell membranes
Rattus norvegicus [3] = species: Rattus norvegicus; assay: Displacement of [3H]KA from high affinity KA receptor in rat cortical membrane at 100 uM; type: cell membranes
Outline: (§1)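 Rat cortical membranes were used for the high-affinity and low-affinity [3H]kainate binding assays, following earlier published methods. Test compound was made as a 1 mM stock in 50% DMSO and diluted in buffer. The value is percent inhibition of specific binding at 100 µM.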

[4] = molecular target: Glutamate receptor ionotropic, AMPA (Rattus norvegicus, UniProt P19490+P19491+P19492+P19493); assay: Displacement of [3H]AMPA from AMPA receptor in rat cortical synaptic membrane; type: cell membranes
[5] = Displacement of [3H]KA from high affinity KA receptor in rat cortical membrane; type: cell membranes
Outline: (§2)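 High- and low-affinity [3H]kainate binding to rat cortical membranes. Compounds were made up as a 1 mM stock in 50% DMSO and diluted in buffer. IC50s came from three or four displacement curves using four to six concentrations in triplicate, fitted with ALLFIT. Ki values are mean ± SEM of three or four determinations in triplicate.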

Glutamate NMDA receptor = assay: Displacement of [3H]glycine from Gly/NMDA receptor in rat cortical synaptic membrane; type: cell membranes
Rattus norvegicus [6] = species: Rattus norvegicus; assay: Displacement of [3H]KA from low affinity KA receptor in rat cortical membrane at 100 uM; type: cell membranes; outline: as §1
[7] = Antagonist activity against NMDA receptor assessed as inhibition of NMDA-induced depolarization in mouse cortex; type: functional, tissue-based
Outline: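 Mouse cortical wedge preparation. Depolarization was evoked with 5 µM NMDA. The IC50 is the concentration giving 50% inhibition of the depolarization, as mean ± SEM of three separate determinations.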

[8] = molecular target: Glutamate receptor ionotropic, AMPA (Mus musculus, UniProt P23818+P23819+Q9Z2W8+Q9Z2W9); assay: Antagonist activity against AMPA receptor assessed as inhibition of SAMPA-induced depolarization of mouse cortex
Mus musculus [9] = assay: Antinociceptive activity in mouse at 1 mg/kg, po measured as number of acetic acid-induced writhes by abdominal constriction assay; type: functional, Abdomen
Mus musculus [10] = assay: Antinociceptive activity in mouse at 0.1 mg/kg, po measured as number of acetic acid-induced writhes by abdominal constriction assay; type: functional, Abdomen
Mus musculus [11] = assay: Antinociceptive activity in mouse at 10 mg/kg, po measured as number of acetic acid-induced writhes by abdominal constriction assay; type: functional, Abdomen
Mus musculus [12] = assay: Activity against mouse motor coordination measured as number of falls from the rod in 30 sec by rotarod test at 20 mg/kg, po after 30 mins; type: functional
Outline: (§3)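 Mice on a 3-cm rod rotating at 16 rpm, up to five at once. Drug dispersed in 1% sodium CMC and given po in 10 mL kg^-1 30 min before testing. Falls from the rod in 30 s were counted before treatment and at 30, 45 and 60 min after. Each value is the mean of eight mice.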

Mus musculus [13] = assay: Activity against mouse motor coordination measured as number of falls from the rod in 30 sec by rotarod test at 20 mg/kg, po after 45 mins; type: functional; outline: as §3
Mus musculus [14] = assay: Activity against mouse motor coordination measured as number of falls from the rod in 30 sec by rotarod test at 20 mg/kg, po after 60 mins; type: functional; outline: as §3
Mus musculus [15] = assay: Activity against mouse motor coordination measured as number of falls from the rod in 30 sec by rotarod test at 50 mg/kg, po after 30 mins; type: functional; outline: as §3
Mus musculus [16] = assay: Activity against mouse motor coordination measured as number of falls from the rod in 30 sec by rotarod test at 50 mg/kg, po after 45 mins; type: functional; outline: as §3
Mus musculus [17] = assay: Activity against mouse motor coordination measured as number of falls from the rod in 30 sec by rotarod test at 50 mg/kg, po after 60 mins; type: functional; outline: as §3
[18] = Displacement of [3H]KA from low affinity KA receptor in rat cortical membrane; type: cell membranes; outline: as §2
Mus musculus [19] = assay: Antinociceptive activity in mouse at 5 mg/kg, po measured as number of acetic acid-induced writhes by abdominal constriction assay; type: functional, Abdomen

Row | inhibition [1] | inhibition [2] | inhibition (Rattus norvegicus [3]) | Ki [4] | IC50 [5] | Ki (Glutamate NMDA receptor) | Structure (SMILES) | also measured
1 | 33% | 27% | 32% | – | – | – | O=C(NCc1ccccc1)Nc1cc2c(=O)n(O)c(=O)[nH]c2cc1Cl | –
2 | – | 33% | – | 45 µM | 52 µM | – | O=C(Nc1cc2c(=O)n(O)c(=O)[nH]c2cc1Cl)c1ccccc1 | –
3 | 35% | 32% | 20% | – | – | – | COC(=O)c1cccc(C(=O)Nc2cc3c(=O)n(O)c(=O)[nH]c3cc2Cl)c1 | –
4 | 35% | 40% | 10% | – | – | – | O=C(O)C(CCO)On1c(=O)[nH]c2cc(Cl)ccc2c1=O (racemic) | –
5 | – | – | – | 4.2 µM | 6.2 µM | 22.7 µM | O=Cc1ccn(-c2cc3c(=O)n(O)c(=O)[nH]c3cc2Cl)c1 | –
6 | – | – | – | 16.6 µM | 8.2 µM | 1 µM | O=c1[nH]c2cc(Cl)c(-n3cccc3)cc2c(=O)n1O | –
7 | 29% | 40% | – | – | 12.9 µM | – | O=C(O)c1ccc(C(=O)Nc2cc3c(=O)n(O)c(=O)[nH]c3cc2Cl)cc1 | inhibition (Rattus norvegicus [6]): 0%
8 | – | 44% | – | 1.3 µM | 13 µM | – | O=C(O)c1ccn(-c2cc3c(=O)n(O)c(=O)[nH]c3cc2Cl)c1 | –
9 | 9% | 0% | 5% | – | – | – | CCOC(=O)COn1c(=O)[nH]c2cc(Cl)ccc2c1=O | –
10 | – | – | 44% | 36 µM | – | 88 µM | O=C1CCC(=O)N1c1cc2c(=O)n(O)c(=O)[nH]c2cc1Cl | –
11 | – | 20% | – | 117 µM | 46 µM | – | N[C@@H](Cn1ccc(=O)n(Cc2ccccc2C(=O)O)c1=O)C(=O)O | IC50 [18]: 15 µM

Second part, the compound before the results:

Row | Structure (SMILES) | inhibition [1] | inhibition [2] | inhibition (Rattus norvegicus [3]) | Ki [4] | IC50 [5] | Ki (Glutamate NMDA receptor) | also measured
12 | O=C(O)CCC(=O)Nc1cc2c(=O)n(O)c(=O)[nH]c2cc1Cl | – | 8% | – | 8.4 µM | 5.4 µM | – | –
13 | COC(=O)c1ccc(C(=O)Nc2cc3c(=O)n(O)c(=O)[nH]c3cc2Cl)cc1 | 43% | 10% | 28% | – | – | – | –
14 | O=C1OCCC1On1c(=O)[nH]c2cc(Cl)ccc2c1=O (racemic) | 26% | 37% | 11% | – | – | – | –
15 | O=C(O)COn1c(=O)[nH]c2cc(Cl)ccc2c1=O | – | – | 5% | 99 µM | – | 90 µM | –
16 | O=c1[nH]c2cc(Cl)ccc2c(=O)n1O | – | – | – | – | 140 µM | 0.24 µM | –
17 | O=c1[nH]c2cc(Cl)c(-n3cnnc3)cc2c(=O)n1O | – | 47% | – | – | 7 µM | – | IC50 [7]: 84 µM; IC50 [8]: 4.6 µM
18 | CN1CCc2c(-c3ccc(S(=O)(=O)N(C)C)cc3)cc3c(c2C1)NC(=O)/C3=N\OC(CCO)C(=O)O (configuration not stated) | – | – | – | 0.043 µM | 81 µM | > 30 µM | –
19 | O=C(O)c1cccc(C(=O)Nc2cc3c(=O)n(O)c(=O)[nH]c3cc2Cl)c1 | – | 32% | – | 60 µM | 100 µM | – | inhibition (Rattus norvegicus [6]): 0%
20 | O=C1C=CCN1c1cc2c(=O)n(O)c(=O)[nH]c2cc1Cl | – | – | – | 6.2 µM | 10 µM | 42 µM | –
21 | O=C(O)c1ccccc1C(=O)Nc1cc2c(=O)n(O)c(=O)[nH]c2cc1Cl | – | 40% | – | 16.5 µM | 0.62 µM | – | Activity (Mus musculus [9]): 26.1; Activity (Mus musculus [10]): 34.7; Activity (Mus musculus [11]): 24.5; Activity (Mus musculus [12]): 3.3; Activity (Mus musculus [13]): 2.6; Activity (Mus musculus [14]): 1.7; Activity (Mus musculus [15]): 4.8; Activity (Mus musculus [16]): 3.7; Activity (Mus musculus [17]): 3.2; IC50 [18]: 1.6 µM
22 | O=c1ccn(-c2cc3c(=O)n(O)c(=O)[nH]c3cc2Cl)cc1 | – | – | – | 0.5 µM | 4.1 µM | 25 µM | IC50 [7]: > 80 µM; IC50 [8]: 3.5 µM
23 | O=C(O)Cc1ccccc1Nc1c(Cl)cccc1Cl [DICLOFENAC] | – | – | – | – | – | – | Activity (Mus musculus [19]): 18.2
